Activity calls are given as the source filed them. The calls are words filed in the database; no cut-off is given here.
Experiments:
Type in all cases: functional
U-251 = test: Growth inhibition of human U251 cells at 10 uM after 48 hrs by coulter counting
How it was run: (§1)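 Single-dose screen in the NCI 60 human tumor cell line panel (nine subpanels). Compounds dissolved in DMSO and diluted in phosphate buffered saline, keeping final DMSO below 1%. Added in duplicate wells to cells at 6 × 10⁴ cells/ml. Controls held PBS and DMSO at matching dilutions. Incubated at 37 °C, humidified, 5% CO₂. Reported as percent growth of treated cells.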

SK-MEL-5 = test: Growth inhibition of human SK-MEL-5 cells at 10 uM after 48 hrs by coulter counting; conditions: SK-MEL-5, 48 h, read-out: GI
How it was run: (§2)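 Single-dose primary screen across the full NCI 60-cell-line panel. Stocks were made in DMSO and diluted in PBS to a final DMSO below 1%. Cultures at 6 × 10⁴ cells/ml were run in duplicate wells alongside PBS/DMSO vehicle controls at 37 °C in humidified 5% CO₂. Data were expressed as percent growth of treated cells.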

[1] = Cytotoxicity against human melanoma cells after 48 hrs by coulter counting; conditions: Melanoma cell
How it was run: (§3)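 NCI 60-cell-line panel covering nine tumour subpanels, tested over a 5-log dose range. Compounds were dissolved in DMSO and diluted in phosphate-buffered saline to a final DMSO below 1%. Wells held 6 × 10⁴ cells/ml and were run in duplicate. Controls contained PBS and DMSO at matching dilutions. Incubation was at 37 °C in humidified 5% CO₂. GI₅₀, TGI and LC₅₀ were reported.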

ACHN = test: Growth inhibition of human ACHN cells at 10 uM after 48 hrs by coulter counting; conditions: read-out: GI; how it was run: as §2
UACC-257 = test: Growth inhibition of human UACC257 cells at 10 uM after 48 hrs by coulter counting; conditions: UACC-257, 48 h, read-out: GI; how it was run: as §1
OVCAR-3 = test: Growth inhibition of human OVCAR3 cells at 10 uM after 48 hrs by coulter counting; how it was run: as §2
SK-MEL-28 = test: Growth inhibition of human SK-MEL-28 cells at 10 uM after 48 hrs by coulter counting; conditions: SK-MEL-28, 48 h, read-out: GI; how it was run: as §2
CCRF-CEM = test: Growth inhibition of human CCRF-CEM cells at 10 uM after 48 hrs by coulter counting; conditions: read-out: GI; how it was run: as §2
SR = test: Growth inhibition of human SR cells at 10 uM after 48 hrs by coulter counting; how it was run: as §1
UACC-62 = test: Growth inhibition of human UACC62 cells at 10 uM after 48 hrs by coulter counting; conditions: UACC-62, 48 h, read-out: GI; how it was run: as §1
NCI-H522 = test: Growth inhibition of human NCI-H522 cells at 10 uM after 48 hrs by coulter counting; conditions: NCI-H522, 48 h, read-out: GI; how it was run: as §2
K562 = test: Growth inhibition of human K562 cells at 10 uM after 48 hrs by coulter counting; how it was run: as §2
NCI-H226 = test: Growth inhibition of human NCI-H226 cells at 10 uM after 48 hrs by coulter counting; conditions: NCI-H226, 48 h, read-out: GI; how it was run: as §2
[2] = Cytotoxicity against human ovarian cancer cells after 48 hrs by coulter counting; conditions: Cancer cell lines; how it was run: as §3
MCF7 = test: Growth inhibition of human MCF7 cells at 10 uM after 48 hrs by coulter counting; conditions: MCF7, 48 h, read-out: GI; how it was run: as §2
[3] = Cytotoxicity against human leukemia cells after 48 hrs by coulter counting; conditions: Leukemia cell; how it was run: as §3
SNB-19 = test: Growth inhibition of human SNB19 cells at 10 uM after 48 hrs by coulter counting; conditions: SNB-19, 48 h, read-out: GI; how it was run: as §2
NCI-H23 = test: Growth inhibition of human NCI-H23 cells at 10 uM after 48 hrs by coulter counting; conditions: NCI-H23, 48 h, read-out: GI; how it was run: as §2
[4] = Cytotoxicity against human renal cancer cells after 48 hrs by coulter counting; conditions: Cancer cell lines; how it was run: as §3
[5] = Cytotoxicity against human colon cancer cells after 48 hrs by coulter counting; conditions: Cancer cell lines; how it was run: as §3
SF-295 = test: Growth inhibition of human SF295 cells at 10 uM after 48 hrs by coulter counting; conditions: SF-295, 48 h, read-out: GI; how it was run: as §2
EKVX = test: Growth inhibition of human EKVX cells at 10 uM after 48 hrs by coulter counting; conditions: read-out: GI; how it was run: as §2
HOP-62 = test: Growth inhibition of human HOP62 cells at 10 uM after 48 hrs by coulter counting; how it was run: as §2
DU-145 = test: Growth inhibition of human DU145 cells at 10 uM after 48 hrs by coulter counting; how it was run: as §2
SF-268 = test: Growth inhibition of human SF268 cells at 10 uM after 48 hrs by coulter counting; conditions: SF-268, 48 h, read-out: GI; how it was run: as §2
M14 = test: Growth inhibition of human M14 cells at 10 uM after 48 hrs by coulter counting; conditions: M14, 48 h, read-out: GI; how it was run: as §2
HCT-15 = test: Growth inhibition of human HCT15 cells at 10 uM after 48 hrs by coulter counting; how it was run: as §2
SN12C = test: Growth inhibition of human SN12C cells at 10 uM after 48 hrs by coulter counting; conditions: read-out: GI; how it was run: as §2
NCI/ADR-RES = test: Growth inhibition of human NCI/ADR-RES cells at 10 uM after 48 hrs by coulter counting; conditions: read-out: GI; how it was run: as §2
786-0 = test: Growth inhibition of human 786-0 cells at 10 uM after 48 hrs by coulter counting; conditions: 786-0, 48 h, read-out: GI; how it was run: as §2
A498 = test: Growth inhibition of human A498 cells at 10 uM after 48 hrs by coulter counting; conditions: A498, 48 h, read-out: GI; how it was run: as §2
UO-31 = test: Growth inhibition of human UO31 cells at 10 uM after 48 hrs by coulter counting; how it was run: as §1
NCI-H460 = test: Growth inhibition of human NCI-H460 cells at 10 uM after 48 hrs by coulter counting; how it was run: as §2
HCT-116 = test: Growth inhibition of human HCT116 cells at 10 uM after 48 hrs by coulter counting; how it was run: as §2
TK-10 = test: Growth inhibition of human TK10 cells at 10 uM after 48 hrs by coulter counting; conditions: TK-10, 48 h, read-out: GI; how it was run: as §1
OVCAR-8 = test: Growth inhibition of human OVCAR8 cells at 10 uM after 48 hrs by coulter counting; how it was run: as §2
SK-MEL-2 = test: Growth inhibition of human SK-MEL-2 cells at 10 uM after 48 hrs by coulter counting; conditions: SK-MEL-2, 48 h, read-out: GI; how it was run: as §2
MOLT-4 = test: Growth inhibition of human MOLT4 cells at 10 uM after 48 hrs by coulter counting; conditions: MOLT-4, 48 h, read-out: GI; how it was run: as §2
[6] = read-out: LC50 (the source's name)

In the case of `CCN1CC2=C(N=C3SC=CN3C2c2ccc(OC)cc2)/C(=C/c2ccc(OC)cc2)C1` (stereo not drawn), the “growth inhibition (GI)” value (U-251) is reported as “Active”, the inhibition of growth at 10 µM (SK-MEL-5) is reported as 74.4% and the GI50 [1] is reported as 3.5 µM. It also gave a TGI [1] of 10.9 µM, a CC50 [1, 6] of 55 µM and an inhibition of growth at 10 µM (ACHN) of 83%. For the same molecule, the inhibition of growth at 10 µM (UACC-257) was 44.8%, the “growth inhibition (GI)” value (OVCAR-3) was “Active” and the inhibition of growth at 10 µM (SK-MEL-28) was 10.9%. For the same molecule, the inhibition of growth at 10 µM (CCRF-CEM) was 97.3%, the “growth inhibition (GI)” value (SR) was “Active” and the inhibition of growth at 10 µM (UACC-62) was 49.3%. For the same molecule, the inhibition of growth at 10 µM (NCI-H522) was 52.3%, the “growth inhibition (GI)” value (K562) was “Active” and the inhibition of growth at 10 µM (NCI-H226) was 88%. The GI50 [2] was 2.8 µM, the TGI [2] was 22.5 µM and the CC50 [2, 6] was 74.7 µM. It also gave an inhibition of growth at 10 µM (MCF7) of 74.3%, a GI50 [3] of 2.7 µM and a TGI [3] of 81.6 µM. For the same molecule, the CC50 [3, 6] was over 100 µM, the inhibition of growth at 10 µM (SNB-19) was 68.3% and the inhibition of growth at 10 µM (NCI-H23) was 54.8%. The GI50 [4] was 2.3 µM, the LC50 (concentration giving 50% net cell kill) [4] was 24.9 µM and the TGI [4] was 6 µM. It also gave a GI50 [5] of 1.7 µM, an LC50 (concentration giving 50% net cell kill) [5] of 6.7 µM and a TGI [5] of 3.4 µM. The inhibition of growth at 10 µM (SF-295) was 71.8%, the inhibition of growth at 10 µM (EKVX) was 51.9% and the “growth inhibition (GI)” value (HOP-62) was “Active”. For the same molecule, the “growth inhibition (GI)” value (DU-145) was “Active”, the inhibition of growth at 10 µM (SF-268) was 85.5% and the inhibition of growth at 10 µM (M14) was 97.5%. The “growth inhibition (GI)” value (HCT-15) was “Active”, the inhibition of growth at 10 µM (SN12C) was 96.9% and the inhibition of growth at 10 µM (NCI/ADR-RES) was 76.9%. For the same molecule, the inhibition of growth at 10 µM (786-0) was 53.2%, the inhibition of growth at 10 µM (A498) was 11.1% and the “growth inhibition (GI)” value (UO-31) was “Active”. The “growth inhibition (GI)” value (NCI-H460) was “Active”, the “growth inhibition (GI)” value (HCT-116) was “Active” and the inhibition of growth at 10 µM (TK-10) was 70%. The “growth inhibition (GI)” value (OVCAR-8) was “Active”, the inhibition of growth at 10 µM (SK-MEL-2) was over 10% and the inhibition of growth at 10 µM (MOLT-4) was 90.4%.

Source: ChEMBL document CHEMBL1926614, “Substituted thiazoles V. synthesis and antitumor activity of novel thiazolo[2,3-b]quinazoline and pyrido[4,3-d]thiazolo[3,2-a]pyrimidine analogues” (2012)
